A short description of data set [1]: Antiproliferative activity against human MCF7 cells after 72 hrs by CellTiter-Glo assay. Type of data set: functional, cell-based. The note with it: MCF7, 72 h. An outline of the steps:
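Cells were kept at 37 °C, 5% CO2. 10,000 cells per well were dosed with serial dilutions in serum-free medium. Luminescence was read by CellTiter-Glo and IC50 taken from the dose-response curve. Each experiment was run three times (SD).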
In general terms: Cellular ATP, detected with luciferase, serves as a proxy for viable cell number.

Data set [2] can be described thus: Drug uptake in human MCF7 cells at 5 uM after 24 hrs by DAPI staining based confocal microscopic method. Type of data set: ADME, cell-based. The note with it: mcf7, 24 h.
A short description of data set [3]: Drug uptake in cytoplasm of human SKBR3 cells at 5 uM after 4 hrs by DAPI staining based confocal microscopic method. It counts as ADME, cell-based. The note with it: sk-br-3, 4 h. In a few lines:
(§1)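 SKBR-3 cells were seeded for 24 h, then exposed to 5 μM at 37 °C for 30 min, 4 h or 24 h. Cells were PBS-washed, fixed in methanol at −20 °C for 5 min and mounted with DAPI.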

Data set [4] is described as follows: Drug degradation in human SKBR3 cells at 50 uM after 4 hrs by HPLC method. Type of data set: ADME, cell-based, SK-BR-3. The note with it: read-out: Drug degradation. In a few lines:
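About 15,000 trypsinised SKBR-3 cells were resuspended with 50 μM (final) conjugate in serum-free medium at 37 °C, one sample per time point (0 min–48 h). Cells were lysed with chilled acetonitrile, sonicated and centrifuged, and the supernatant was cleaned on Sep-Pak. Intact-conjugate peak area was measured by C18 reversed-phase HPLC and expressed relative to time zero. Each time point was run in triplicate.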

The nature of data set [5]: Drug uptake in nucleus of human SKBR3 cells at 5 uM after 30 mins by DAPI staining based confocal microscopic method. It counts as ADME, cell-based. The note with it: sk-br-3, 0.5 h. In a few lines: as §1
A short description of data set [6]: Drug uptake in nucleus of human SKBR3 cells at 5 uM after 4 hrs by DAPI staining based confocal microscopic method. The note with it: sk-br-3, 4 h. Type of data set: ADME, cell-based. In a few lines: as §1
Data set [7] can be described thus: Drug uptake in cytoplasm of human SKBR3 cells at 5 uM after 24 hrs by DAPI staining based confocal microscopic method. Type of data set: ADME, cell-based. The note with it: sk-br-3, 24 h. An outline of the steps: as §1
The nature of data set [8]: Cell cycle arrest in human BT474 cells assessed as S phase accumulation at 1 uM incubated for 1 hr followed by 24 hrs incubation in drug free medium by propidium iodide staining based flow cytometry (reference value: 8.4 to 13.6%). The note with it: BT-474. Type of data set: functional. In a few lines:
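About 2 × 10⁵ BT-474 cells exposed 1 h, then 24 h in drug-free, serum-free medium. Cells were fixed in 70% ethanol for 2 h at −20 °C, then stained with 100 μg/mL RNase plus 40 μg/mL propidium iodide for 30 min at 4 °C. DNA content was read by FACS (10,000 events). Triplicate.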
(In general: In flow cytometry, cells or beads pass a laser one at a time.)

Data set [9] in a line: Cell cycle arrest in human BT474 cells assessed as G2/M phase accumulation at 1 uM incubated for 1 hr followed by 24 hrs incubation in drug free medium by propidium iodide staining based flow cytometry. Type of data set: functional. The note with it: BT-474. An outline of the steps: (§2)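 About 2 × 10⁵ BT-474 cells were exposed to 1 μM for 1 h, then kept 24 h in drug-free, serum-free medium. Cells were fixed in 70% ethanol (2 h, −20 °C) and stained with 100 μg/mL RNase plus 40 μg/mL propidium iodide (4 °C, 30 min). DNA content was read on 10,000 cells by FACS. Experiments were done in triplicate.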

For data set [10], the target named is T1, Receptor tyrosine-protein kinase erbB-2 (Homo sapiens, UniProt P04626). Briefly: Binding affinity to HER2 extracellular domain (unknown origin) by SPR assay. (Surface plasmon resonance follows binding to a sensor surface in real time, without labels.)
Data set [11] in a line: Antiproliferative activity against human MCF10A cells after 72 hrs by CellTiter-Glo assay. Type of data set: cell-based. The note with it: MCF-10A. In a few lines:
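Cells were kept at 37 °C, 5% CO2. Media: RPMI-1640 (BT-474, MCF-7), EMEM (Calu-3), McCoy's (SKBR-3), DMEM (MCF-10A), each with 10% FBS, 1% pen-strep and 1% insulin. 10,000 cells per well were dosed with serial dilutions in serum-free medium. Luminescence was read by CellTiter-Glo and IC50 taken from the dose-response curve. Each experiment was run three times (SD).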

A short description of data set [12]: Cell cycle arrest in human BT474 cells assessed as G0/G1 phase accumulation at 1 uM incubated for 1 hr followed by 24 hrs incubation in drug free medium by propidium iodide staining based flow cytometry. It counts as functional. The note with it: BT-474. An outline of the steps:
as §2

Data set [13] can be described thus: Antiproliferative activity against human SKBR3 cells after 24 hrs by CellTiter-Glo assay. It counts as functional, cell-based. The note with it: SK-BR-3, 24 h. In a few lines:
(§3)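 10,000 cells per well, plated the day before treatment. Triplicate wells got serially diluted drug (0.001 to 100 μM) in serum-free medium at 37 °C. 1% SDS and 1% DMSO served as controls. After a PBS wash, CellTiter-Glo was added for about 20 min and luminescence read. IC50 came from the dose-response curve. Each experiment was run three times (SD).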

Data set [14] is described as follows: Antiproliferative activity against human BT474 cells after 48 hrs by CellTiter-Glo assay. Type of data set: functional, cell-based. The note with it: BT-474, 48 h. An outline of the steps: as §3
A short description of data set [15]: Drug uptake in human MCF7 cells at 5 uM after 30 mins by DAPI staining based confocal microscopic method. Type of data set: ADME, cell-based. The note with it: mcf7, 0.5 h. An outline of the steps:
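MCF-7 cells were run like the SKBR-3 imaging: 37 °C for 30 min, 4 h or 24 h, methanol fixation at −20 °C, and DAPI mounting.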

A short description of data set [16]: Antiproliferative activity against human Calu3 cells after 48 hrs by CellTiter-Glo assay. Type of data set: functional, cell-based. The note with it: Calu-3, 48 h. An outline of the steps:
as §3

A short description of data set [17]: Antiproliferative activity against human BT474 spheroids after 3 days by CellTiter-Glo assay. The note with it: BT-474, 72 h. Type of data set: functional. In a few lines: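 They were treated at 0.001–10 μM for 3 days at 37 °C, with 1% SDS and 1% DMSO as controls. Viability was read by 3D CellTiter-Glo luminescence and IC50 taken from the log plot. Each experiment was run three times (SD).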

Data set [18] is described as follows: Drug uptake in human SKBR3 cells at 5 uM after 24 hrs by DAPI staining based confocal microscopic method. It counts as ADME, cell-based. The note with it: sk-br-3, 24 h. An outline of the steps:
(§4)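 SKBR-3 cells were seeded and treated 24 h later, then incubated at 37 °C for 30 min, 4 h or 24 h. Cells were fixed with methanol for 5 min at −20 °C and mounted in DAPI.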

Data set [19] can be described thus: Antiproliferative activity against human BT474 cells after 24 hrs by CellTiter-Glo assay. Type of data set: functional, cell-based. The note with it: BT-474, 24 h. An outline of the steps: as §3
The nature of data set [20]: Drug uptake in cytoplasm of human SKBR3 cells at 5 uM after 30 mins by DAPI staining based confocal microscopic method. Type of data set: ADME, cell-based. The note with it: sk-br-3, 0.5 h. In a few lines:
as §4

Data set [21] concerns the target T1, Receptor tyrosine-protein kinase erbB-2. Briefly: Binding affinity to HER2 domain-4 (unknown origin) by SPR assay.
Data set [22] in a line: Antiproliferative activity against human Calu3 cells after 24 hrs by CellTiter-Glo assay. Type of data set: functional, cell-based. The note with it: Calu-3, 24 h. An outline of the steps:
as §3

Molecules are shown by their SMILES. pIC50, pKd: −log10 of the molar value.

By pIC50 is commonly meant the negative decadic logarithm of the IC50, by convention in mol/L. One may read the pKd as −log10 of the Kd, conventionally taken in molar units. Lower therefore signals a large Kd.

T1 sequence (P04626 whole entry, the tested form may be a part): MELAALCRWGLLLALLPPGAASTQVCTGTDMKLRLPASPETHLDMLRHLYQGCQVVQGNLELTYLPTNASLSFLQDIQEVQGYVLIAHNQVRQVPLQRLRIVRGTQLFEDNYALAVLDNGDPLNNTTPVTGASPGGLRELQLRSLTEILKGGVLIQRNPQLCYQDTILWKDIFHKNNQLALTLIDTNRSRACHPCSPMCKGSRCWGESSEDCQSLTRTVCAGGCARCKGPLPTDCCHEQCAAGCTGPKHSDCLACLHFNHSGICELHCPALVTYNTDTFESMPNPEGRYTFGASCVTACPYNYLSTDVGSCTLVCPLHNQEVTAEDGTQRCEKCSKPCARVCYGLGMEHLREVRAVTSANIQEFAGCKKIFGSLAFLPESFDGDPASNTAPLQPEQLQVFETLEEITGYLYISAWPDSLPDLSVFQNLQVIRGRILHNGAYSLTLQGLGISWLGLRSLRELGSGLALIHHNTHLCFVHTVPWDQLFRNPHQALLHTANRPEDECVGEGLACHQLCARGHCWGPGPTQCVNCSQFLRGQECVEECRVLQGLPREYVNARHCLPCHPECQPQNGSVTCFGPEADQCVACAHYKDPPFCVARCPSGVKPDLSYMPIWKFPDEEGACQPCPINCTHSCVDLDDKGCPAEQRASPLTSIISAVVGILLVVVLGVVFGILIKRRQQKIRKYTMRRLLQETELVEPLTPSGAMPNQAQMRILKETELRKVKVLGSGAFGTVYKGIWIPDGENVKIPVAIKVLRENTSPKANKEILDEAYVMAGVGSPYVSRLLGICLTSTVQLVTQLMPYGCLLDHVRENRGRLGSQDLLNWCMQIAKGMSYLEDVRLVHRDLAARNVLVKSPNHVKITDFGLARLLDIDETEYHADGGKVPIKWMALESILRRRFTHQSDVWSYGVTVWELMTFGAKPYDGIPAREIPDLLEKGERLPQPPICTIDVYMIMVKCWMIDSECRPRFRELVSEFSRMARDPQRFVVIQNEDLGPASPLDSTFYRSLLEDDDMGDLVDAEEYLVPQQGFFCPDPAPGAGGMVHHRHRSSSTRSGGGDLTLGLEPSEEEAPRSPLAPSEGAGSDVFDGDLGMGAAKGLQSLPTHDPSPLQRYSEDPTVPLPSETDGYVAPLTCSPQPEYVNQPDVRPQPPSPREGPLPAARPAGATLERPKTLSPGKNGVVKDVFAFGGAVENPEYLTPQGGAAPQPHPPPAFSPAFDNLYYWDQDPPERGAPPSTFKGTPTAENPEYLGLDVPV

Consider `COc1cccc2c1C(=O)c1c(O)c3c(c(O)c1C2=O)C[C@@](O)(C(=O)CO)C[C@@H]3O[C@H]1C[C@H](NC(=O)CCCC(=O)N[C@@H](CCCNC(=N)N)C(=O)N[C@@H](CC(=O)N[C@@H](Cc2ccccc2)C(=O)O)c2cccc3ccccc23)[C@H](O)[C@H](C)O1`, for which, in [1], the pIC50 is 6.10. The Drug uptake result in data set [2], in data set [3], in [5], in [6] and in data set [7] was “Active” in each case. Moreover, the metabolised at 4 h, 50 µM in data set [4] was 50%.
As for `N=C(N)NCCC[C@H](N)C(=O)N[C@@H](CC(=O)N[C@@H](Cc1ccccc1)C(=O)O)c1cccc2ccccc12`, the results for the Activity in data set [8], in [9] and in data set [12] were 5.7%, 23.6% and 67%, respectively. In [10], this compound showed a pKd of 6.00. This compound had a pIC50 in data set [11] of under 4.30.
As to `COc1cccc2c1C(=O)c1c(O)c3c(c(O)c1C2=O)C[C@@](O)(C(=O)CO)C[C@@H]3O[C@H]1C[C@H](N)[C@H](O)[C@H](C)O1` [DOXORUBICIN], the pIC50 in data set [13] was 7.47; in data set [14] it was 7.39; in data set [16], 6.96; in [17], 6.74; in [19] it was 7.28; in data set [11], 6.82. Also, the pIC50 in [22] was 6.57. Also, the Drug uptake result in data set [15], in data set [5], in [6], in data set [18] and in data set [20] was “Active” throughout. Moreover, the Activity in data set [8] was found to be 3.7%. In data set [21], this compound had a pKd of 1.96.
